Results taken from paper PMC4503318 (Chemistry & biology, 2015).
Like-named read-outs stand apart in the source and are kept apart here.

Tests used:
Pf-like human LysRS = Pf-like human LysRS (Homo sapiens, UniProt Q15046, P300T/Q321V/T337S); experiment: Thermal shift assay, Pf-like human LysRS; assay type: binding
How it was run: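 Pf-like human LysRS (residues 70-584) was co-expressed in E. coli BL21(DE3) with His-tagged AIMP2/p38 1-36 and purified by Ni affinity and gel filtration. A 2× mix held 4 μM protein in Tris-HCl pH 8.0/NaCl/DTT, plus 40 μM test compound, 1 mM lysine, 40 μM ATP or 2 mM CaCl2. It sat 30 min at room temperature, then was chilled and mixed 1:1 with dye. Fluorescence was read during heating from 10 to 90 °C at 1 °C/min, averaging 8 curves. Tm was fitted by Levenberg-Marquardt. Kd was extrapolated to 25 °C, assuming 62760 J/mol binding enthalpy. Kd was not determined for negative ΔTm.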

Phomopsis viticola = conditions: CP at 30 μM; ref Wang et al., 2013; cited from earlier work
E. coli = conditions: up to 100 μg/ml CP; ref Anke, 1979; cited from earlier work
PfLysRS [1] = target: T1, PfLysRS (Plasmodium falciparum, UniProt Q8IDJ8); experiment: Thermal shift assay, PfLysRS; assay type: binding, P. falciparum
Colletotrichum acutatum = conditions: CP at 30 μM; ref Wang et al., 2013; cited from earlier work
[2] = tested on: Colletotrichum gloeosporioides; conditions: CP at 30 μM; ref Wang et al., 2013; cited from earlier work
HsLysRS = HsLysRS (Homo sapiens, UniProt Q15046); experiment: Thermal shift assay, HsLysRS; assay type: binding
human cells = conditions: ref Hoepfner et al., 2012; cited from earlier work
[3] = tested on: blood- and liver- stage Plasmodium falciparum parasite forms; conditions: Plasmodium parasites compared to mammalian cells; ref Hoepfner et al., 2012; cited from earlier work
Colletotrichum fragariae = conditions: CP at 30 μM; ref Wang et al., 2013; cited from earlier work
[4] = tested on: yeast LysRS Q324V and T340S; conditions: Q324V and T340S mutations of yeast LysRS; ref Hoepfner et al., 2012; cited from earlier work
PfLysRS [5] = target: T1, PfLysRS; conditions: yeast-growth-based assay; ref Hoepfner et al., 2012; cited from earlier work
IleRS = conditions: ref Hughes and Mellows, 1980; cited from earlier work
[6] = Pf-like human LysRS, ligand alone (no lysine co-ligand for ATP/CP)
[7] = Pf-like human LysRS, with lysine
[8] = PfLysRS, ligand alone (no lysine co-ligand), estimated from ΔTm, 25°C
[9] = HsLysRS, ligand alone (no lysine co-ligand for ATP/CP)

Chain of HsLysRS (Q15046 70-584): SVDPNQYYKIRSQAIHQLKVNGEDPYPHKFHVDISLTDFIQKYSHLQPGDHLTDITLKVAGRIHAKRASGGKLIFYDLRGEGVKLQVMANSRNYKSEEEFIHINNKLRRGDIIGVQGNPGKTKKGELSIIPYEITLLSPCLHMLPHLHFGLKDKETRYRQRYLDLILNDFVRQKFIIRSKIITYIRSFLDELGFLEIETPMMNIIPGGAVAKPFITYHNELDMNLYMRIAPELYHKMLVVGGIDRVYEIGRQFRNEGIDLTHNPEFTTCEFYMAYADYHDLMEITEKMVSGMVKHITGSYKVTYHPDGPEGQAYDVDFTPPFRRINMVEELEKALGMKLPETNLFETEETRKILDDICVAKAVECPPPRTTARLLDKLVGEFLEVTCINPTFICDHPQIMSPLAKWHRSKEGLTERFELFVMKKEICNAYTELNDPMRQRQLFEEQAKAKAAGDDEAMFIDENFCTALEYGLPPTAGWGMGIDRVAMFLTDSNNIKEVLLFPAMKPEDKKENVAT
Chain of HsLysRS (Q13155 1-36 partner limits assumed): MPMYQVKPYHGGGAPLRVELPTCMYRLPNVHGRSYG
Chain of Pf-like human LysRS (Q15046 70-584 P300T/Q321V/T337S): as the sequence (Q15046 70-584) above, with P231T, Q252V, T268S counted along it
Chain of Pf-like human LysRS (Q13155 1-36 partner limits assumed): as the sequence (Q13155 1-36 partner limits assumed) above

With C[C@H]1CCC[C@H](C[C@H]2Cc3cc(O)cc(O)c3C(=O)O2)O1 [CP, cladosporin] the Kd (Pf-like human LysRS) was 2.1 µM, the “stabilization effect (melting temperature)” value (Pf-like human LysRS; Pf-like human LysRS, CP even with the presence of lysine) was less than 2 °C and the ΔTm (Pf-like human LysRS; [6]) was -1.1 °C. The ΔTm (Pf-like human LysRS; [7]) was 1.0 °C, the inhibition of growth (Phomopsis viticola) was “over 80%” and the “effect on growth of E. coli” value (E. coli) was “not affected”. It also gave a Kd (PfLysRS [1]; PfLysRS, K-CP (with lysine)) of roughly 0.0024 µM, a Kd (PfLysRS [1]; [8]) of 1.5 µM and a Kd (PfLysRS [1]; PfLysRS, with lysine, estimated from ΔTm, 25°C) of 0.0024 µM. The “binding affinity tighter than in HsLysRS” value (PfLysRS [1]; PfLysRS vs HsLysRS, with lysine) was 1375 fold, the “stabilization by CP together with lysine relative to CP-alone” value (PfLysRS [1]; PfLysRS, 17.1 °C vs 2.4 °C) was 7 fold and the “stabilization effect with non-cognate amino acids” value (PfLysRS [1]; PfLysRS, CP, lysine replaced with any of the other 19 non-cognate amino acids) was “did not yield stabilization effect”. For the same compound, the “increase of binding affinity by the presence of lysine” value (PfLysRS [1]; PfLysRS, Kd with lysine vs no lysine) was 625 fold, the ΔTm at 40 µM (PfLysRS [1]; read-out: ΔTm) was 2.4 °C and the inhibition of growth (Colletotrichum acutatum) was “over 80%”. For the same compound, the inhibition of growth [2] was “over 80%”, the Kd (HsLysRS) was 3.3 µM and the “stabilization effect (melting temperature)” value (HsLysRS; HsLysRS, CP even with the presence of lysine) was less than 2 °C. For the same compound, the ΔTm (HsLysRS; [9]) was -0.8 °C, the ΔTm (HsLysRS; HsLysRS, with lysine) was 0.3 °C and the “effect on the growth of human cells” value (human cells) was “little effect”. The “selectivity index (IC50/CC50)” value [3] was greater than 111, the inhibition of growth (Colletotrichum fragariae) was “over 80%” and the “increase of sensitivity for CP inhibition” value [4] was 40 fold. For the same compound, the “potency against PfLysRS relative to HsLysRS or yeast LysRS” value (PfLysRS [5]) was 1000 fold.

For C/C(=C\C(=O)OCCCCCCCCC(=O)O)C[C@@H]1OC[C@H](C[C@@H]2O[C@H]2[C@@H](C)[C@H](C)O)[C@@H](O)[C@H]1O [mupirocin], the “selectivity for pathogenic over mammalian IleRS” value (IleRS) is listed as “about 8000 fold”.

In the case of Nc1ncnc2c1ncn2[C@@H]1O[C@H](COP(=O)(O)OP(=O)(O)OP(=O)(O)O)[C@@H](O)[C@H]1O [ATP], the ΔTm (Pf-like human LysRS; [6]) is reported as -0.9 °C, the ΔTm (Pf-like human LysRS; [7]) is reported as 0.9 °C and the Kd (Pf-like human LysRS; Pf-like human LysRS, with lysine, estimated from ΔTm, 25°C) is reported as 2.2 µM. It also gave a ΔTm (PfLysRS [1]; PfLysRS, with lysine) of 0.6 °C, a ΔTm (HsLysRS; [9]) of -0.2 °C and a ΔTm (HsLysRS; HsLysRS, with lysine) of 0.9 °C. For the same compound, the Kd (HsLysRS; HsLysRS, with lysine, estimated from ΔTm, 25°C) was 2.8 µM.

Work on NCCCC[C@H](N)C(=O)O [Lysine, L-lysine] yielded a ΔTm (Pf-like human LysRS; [6]) of -0.2 °C, a Kd (PfLysRS [1]; [8]) of 34.1 µM and a ΔTm at 1000 µM (PfLysRS [1]; read-out: ΔTm) of 2.7 °C. It also gave a Kd (HsLysRS) of 84.9 µM and a ΔTm (HsLysRS) of 0.1 °C.
